This note sets out measurements from ChEMBL document CHEMBL1121783, “Potential inhibitors of nucleotide biosynthesis. 1. Nitrosoureidonucleosides. 2” (J Med Chem, 1981).

Calls of active or inactive are those of the source.

Data set [1] can be described thus: Activity against hypoxanthine phosphoribosyltransferase; Not significant. It counts as functional.
The test system of data set [2] is Nucleic Acid. As to the kind of experiment: Percent inhibitory activity dose at 100 ug/mL to inhibit the incorporation of hypoxanthine and gaunine in DNA. It counts as functional.
The nature of data set [3]: Half-life in pH 7 phosphate buffer by using high-performance LC method.
The subject of data set [4] is Nucleic Acid. As to the kind of experiment: Percent inhibitory activity dose at 100 ug/mL to inhibit the incorporation of hypoxanthine and gaunine in RNA. It counts as functional.
Data set [5] deals with P388. Briefly: Activity against P388 leukemia cells; Inactive. It counts as functional. The note with it: Mus musculus. A digest of the protocol: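 In vivo P388 leukemia model; compound given daily for 9 days; activity scored as percent increase in life span (ILS).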
Data set [6] can be described thus: Half-life in plasma by using UV method. It counts as ADME, cell-free.
Data set [7] in a line: Half-life in pH 7 phosphate buffer by using high-performance LC method. The source holds these as a separate data set.
Assay in data set [8]: as above
The source holds these as a separate data set.

Data set [9] concerns HEp-2. Briefly: Growth, % of control, at a dose of 20 ug/ml against growth of H.Ep.-2 cells; 75-80%. As to conditions: Homo sapiens.
Data set [10] has as its system HEp-2. Described as above. The note with it: Homo sapiens. This is another data set of the same source.
For data set [11], the system named is P388. As to the kind of experiment: Activity at a dose of 200 mg/kg for 9 days against P388 leukemia cells. It counts as functional. The note with it: Mus musculus, P388, 216 h. An outline of the steps: (§1)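 P388 leukemia test: the compound was given daily for 9 days at 200 or 400 mg/kg. Activity is reported as percent increase in life span (ILS).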
In data set [12] the test system is P388. As to the kind of experiment: Activity at a dose of 400 mg/kg against P388 leukemia cells. It counts as functional. The note with it: Mus musculus. An outline of the steps: as §1

Take `CN(N=O)C(=O)NCCNC(=O)[C@H]1OC(n2cnc3c(O)ncnc32)[C@H](O)[C@@H]1O` (some centres not stated): the inhibition result (in [1]; in the data set on P388 [5]) was “inactive” each time. Moreover, the inhibition worked out at 35% in the data set on Nucleic Acid [2] and 61% in the data set on Nucleic Acid [4]. In addition, in [3], the half-life was 127 h.

With `Cc1cn(C2C[C@H](O)[C@@H](C(=O)NCCN(N=O)C(=O)NC3CCCCC3)O2)c(=O)[nH]c1=O` (some centres not stated), the half-life in data set [6] is 11 h.

With `O=NN(CCNC(=O)[C@H]1OC(n2cnc3c(O)ncnc32)[C@H](O)[C@@H]1O)C(=O)NC1CCCCC1` (some centres not stated), the half-life in data set [7] is 12 h.

The compound `O=NN(CCCl)C(=O)NC1CCCCC1` [LOMUSTINE] showed a half-life in [7] of 0.88 h.

`Cc1cn(C2CC(O)C(C(=O)NCCNC(=O)N(C)N=O)O2)c(=O)[nH]c1=O` (configuration not stated) had a half-life in [7] of 29 h.

As to `CN(N=O)C(N)=O` [N-METHYL-N-NITROSUREA], in [7], the half-life was 0.12 h.

`O=NN(CCNC(=O)[C@H]1OC(n2ccc(=O)[nH]c2=O)[C@H](O)[C@@H]1O)C(=O)NC1CCCCC1` (some centres not stated): the half-life in data set [8] was 8 h. This compound displayed a growth, % of control at 20 µg/mL in the data set with HEp-2 [9] of 75%.

As for `CNC(=O)NCCNC(=O)[C@H]1OC(n2cnc3c(O)ncnc32)[C@H](O)[C@@H]1O` (some centres not stated), the growth, % of control at 20 µg/mL in the data set with HEp-2 [10] was determined as 75%.

With `CN(N=O)C(=O)NCCNC(=O)[C@H]1OC(n2ccc(=O)[nH]c2=O)[C@H](O)[C@@H]1O` (some centres not stated), the ILS at 200 mg/kg in the data set with P388 [11] was 28%. In data set [8], this compound had a half-life of 17 h. This compound returned an ILS at 400 mg/kg with P388 [12] of 26%.

As for `CNC(=O)NCCNC(=O)C1OC(n2cc(C)c(=O)[nH]c2=O)CC1O` (configuration not stated), the growth, % of control at 20 µg/mL with HEp-2 [10] worked out at 75%.

One may read the inhibition as the share of the control response that was lost under treatment. Usually half-life stands for the time needed for the level to fall by half in the phase considered. The low end stands for rapid decline, the high end for slow decline. As a reminder, the ILS is how much longer treated animals lived than controls.
